From ChEMBL document CHEMBL1156985 (Bioorg Med Chem Lett, 2010)

What was measured:
[1] = Inhibition of gamma secretase-mediated Abeta40 production
[2] = Inhibition of gamma secretase-mediated Abeta42 production by cell based assay
Outline: (§1)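 Cell-based assay measuring secreted Abeta40 and Abeta42. IC50 values are the means of two experiments.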

[3] = AUC in CRND8 mouse; type: ADME, organism-based; design: concentration or dose not given beside the values; settings: plasma
[4] = Inhibition of gamma secretase-mediated Abeta40 production by cell based assay; outline: as §1
Cytochrome P450 3A4 = Cytochrome P450 3A4 (Homo sapiens, UniProt P08684); assay: Inhibition of CYP3A4 preincubated for 30 mins; type: ADME
Mus musculus [5] = assay: Gastrointestinal toxicity in CRND8 mouse at 30 mg/kg, po after 3 hrs; type: organism-based; design: dose 30 mg/kg, route oral; settings: in vivo
Mus musculus [6] = assay: Inhibition of Abeta40 production in CRND8 mouse brain cortex at 30 mg/kg, po after 3 hrs; type: functional
Outline: (§2)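 CRND8 transgenic mice were given a single oral dose of 30 mg/kg. Abeta40 was measured in plasma and brain cortex at 3 h, or at 6 h, after dosing. Results are expressed as percent inhibition of Abeta40.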

Mus musculus [7] = assay: Inhibition of Abeta40 production in CRND8 mouse plasma at 30 mg/kg, po after 3 hrs; type: functional; outline: as §2
Mus musculus [8] = assay: Inhibition of Abeta40 production in CRND8 mouse plasma at 30 mg/kg, po after 6 hrs; type: functional; outline: as §2
Mus musculus [9] = assay: Inhibition of Abeta40 production in CRND8 mouse brain cortex at 30 mg/kg, po after 6 hrs; type: functional; outline: as §2

Chain of Cytochrome P450 3A4 (P08684 whole entry): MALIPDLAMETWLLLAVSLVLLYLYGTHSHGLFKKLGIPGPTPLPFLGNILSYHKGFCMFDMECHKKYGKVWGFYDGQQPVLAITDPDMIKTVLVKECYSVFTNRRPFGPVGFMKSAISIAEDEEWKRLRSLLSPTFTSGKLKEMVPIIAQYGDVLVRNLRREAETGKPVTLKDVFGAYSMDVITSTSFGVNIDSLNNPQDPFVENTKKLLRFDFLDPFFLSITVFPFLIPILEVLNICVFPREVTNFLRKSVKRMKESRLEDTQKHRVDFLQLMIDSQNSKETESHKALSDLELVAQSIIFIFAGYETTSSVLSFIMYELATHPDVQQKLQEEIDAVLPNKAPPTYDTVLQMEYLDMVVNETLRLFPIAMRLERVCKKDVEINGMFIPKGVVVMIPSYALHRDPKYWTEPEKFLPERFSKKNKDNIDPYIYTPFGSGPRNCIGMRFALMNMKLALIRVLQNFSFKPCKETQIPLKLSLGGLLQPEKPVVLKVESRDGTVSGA

SMILES | IC50 [1] [nM] | IC50 [2] [nM] | IC50 [4] [nM] | further results
CCC1(S(=O)(=O)c2ccc(Cl)cc2)CC(CO)Oc2c(F)ccc(F)c21 (mixture of isomers) | 620 | – | – | –
CC(=O)NC1CCC2(S(=O)(=O)c3ccc(Cl)cc3)c3c(F)ccc(F)c3OCC2C1 (racemic) | 107 | 107 | 145 | AUC [3]: 1720 ng·h/mL
CCC1(S(=O)(=O)c2ccc(Cl)cc2)CCOc2c(F)ccc(F)c21 (racemic) | 72 | – | – | –
O=S(=O)(N[C@@H]1CC[C@@]2(S(=O)(=O)c3ccc(Cl)cc3)c3c(F)ccc(F)c3OC[C@H]2C1)C(F)(F)F | 27.1 | 46 | 108 | IC50 (Cytochrome P450 3A4): > 30000 nM; Activity (Mus musculus [5]): Non-toxic; inhibition in vivo at 30 mg/kg (Mus musculus [6]): 42%; inhibition in vivo at 30 mg/kg (Mus musculus [7]): 90%; AUC [3]: 5050 ng·h/mL
C[C@@H]1C[C@](C)(S(=O)(=O)c2ccc(Cl)cc2)c2c(F)ccc(F)c2O1 (relative stereo) | 1200 | – | – | –
O=S(=O)(c1ccc(Cl)cc1)[C@H]1c2c(F)ccc(F)c2OC[C@@H]1CO (relative stereo) | 510 | – | – | –
C[C@H]1COc2c(F)ccc(F)c2[C@@H]1S(=O)(=O)c1ccc(Cl)cc1 (relative stereo) | 64 | – | – | –
C[C@H]1COc2c(F)ccc(F)c2[C@@]1(C)S(=O)(=O)c1ccc(Cl)cc1 (relative stereo) | 110 | – | – | –
O=S(=O)(N[C@@H]1CC[C@@]2(S(=O)(=O)c3ccc(Cl)cc3)c3c(F)ccc(F)c3OC[C@H]2C1)c1ccccn1 | 7.6 | 26 | 68 | inhibition in vivo at 30 mg/kg (Mus musculus [7]): 19%
CC[C@@H]1C[C@](CC)(S(=O)(=O)c2ccc(Cl)cc2)c2c(F)ccc(F)c2O1 (relative stereo) | 830 | – | – | –
O=S(=O)(c1ccc(Cl)cc1)C1CCOc2c(F)ccc(F)c21 (racemic) | 1600 | – | – | –
CC1(S(=O)(=O)c2ccc(Cl)cc2)CCOc2c(F)ccc(F)c21 (racemic) | 808 | – | – | –
O=S(=O)(N[C@@H]1CC[C@@]2(S(=O)(=O)c3ccc(Cl)cc3)c3c(F)ccc(F)c3OC[C@H]2C1)C1CC1 | 8.4 | 4.3 | 9.3 | IC50 (Cytochrome P450 3A4): > 30000 nM; AUC [3]: 1910 ng·h/mL; inhibition in vivo at 30 mg/kg (Mus musculus [8]): 80%; inhibition in vivo at 30 mg/kg (Mus musculus [9]): 58%
NC1CCC2(S(=O)(=O)c3ccc(Cl)cc3)c3c(F)ccc(F)c3OCC2C1 (racemic) | 1700 | – | – | –
O=S(=O)(c1ccc(Cl)cc1)C12CCC(O)CC1COc1c(F)ccc(F)c12 (racemic) | 28 | 18 | 25 | inhibition in vivo at 30 mg/kg (Mus musculus [6]): 55%; inhibition in vivo at 30 mg/kg (Mus musculus [7]): 44%; AUC [3]: 164 ng·h/mL
O=C1CCC2(S(=O)(=O)c3ccc(Cl)cc3)c3c(F)ccc(F)c3OCC2C1 (racemic) | 13 | 12 | 17 | IC50 (Cytochrome P450 3A4): 1200 nM; inhibition in vivo at 30 mg/kg (Mus musculus [7]): 19%; AUC [3]: 60 ng·h/mL
COC[C@H]1COc2c(F)ccc(F)c2[C@@]1(C)S(=O)(=O)c1ccc(Cl)cc1 (relative stereo) | 270 | – | – | –
